≈ marks a conversion by molar mass, not a printed value.
Assays:
Assay type in all cases: functional
[1] = tested on: Escherichia coli; experiment: Antibacterial activity against Escherichia coli ATCC 11303 after 24 hrs by NCCLS M7-A6 broth dilution method; details: ATCC 11303, 24 h
How it was run: (§1)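 Broth microdilution MIC per NCCLS. The 4 mg/mL DMSO stock was diluted in Mueller-Hinton broth with inoculum at 10^5 CFU/mL. Twofold serial dilutions gave final concentrations of 200 to 0.39 µg/mL. Incubation was 24 h at 37 °C, and cultures were streaked on plates to check clarity. MIC was the lowest concentration giving a clear well. Controls were medium-only and DMSO-only inoculated broth.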

[2] = tested on: Staphylococcus aureus; experiment: Antibacterial activity against Staphylococcus aureus ATCC 10832 after 24 hrs by NCCLS M7-A6 broth dilution method; details: ATCC 10832, 24 h
How it was run: (§2)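 96-well microtitre broth dilution in Mueller-Hinton broth, inoculum 10^5 CFU/mL. Compounds dissolved in DMSO at 4 mg/mL, then twofold serial dilution giving final 200 down to 0.39 µg/mL. Incubated 24 h at 37 °C. Cultures streaked on plates to check clarity; MIC taken as lowest concentration leaving the well clear. DMSO-only solvent control run at matching dilutions.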

[3] = tested on: Staphylococcus aureus; experiment: Antibacterial activity against methicillin-resistant Staphylococcus aureus ATCC 700699 after 24 hrs by NCCLS M7-A6 broth dilution method; details: ATCC 700699, 24 h; how it was run: as §2
[4] = tested on: Bacillus subtilis; experiment: Antibacterial activity against Bacillus subtilis ATCC 33712 after 24 hrs by NCCLS M7-A6 broth dilution method; details: ATCC 33712, 24 h; how it was run: as §1
[5] = tested on: Candida albicans; experiment: microbe, parasite or virus in culture; details: ATCC 10231, 24 h

Compound | MIC [1] [µg/mL] | MIC [2] [µg/mL] | MIC [3] [µg/mL] | MIC [4] [µg/mL] | MIC [5] [µg/mL]
COc1ccc(O[C@@H](Cc2ccc3oc(CCCc4nc(-c5ccccc5)oc4C)nc3c2)C(=O)O)cc1 | 100 (≈ 195 µM) | 25 (≈ 48.8 µM) | 25 (≈ 48.8 µM) | 50 (≈ 97.5 µM) | > 200
Cc1oc(-c2ccccc2)nc1CCCc1nc2cc(C[C@H](Oc3ccc(C(C)(C)C)cc3)C(=O)O)ccc2o1 | 3.12 (≈ 5.79 µM) | 1.56 (≈ 2.9 µM) | 1.56 (≈ 2.9 µM) | 3.12 (≈ 5.79 µM) | > 200
Cc1oc(-c2ccccc2)nc1CCCc1nc2cc(C[C@H](Oc3ccc(-c4ccccc4)cc3)C(=O)O)ccc2o1 | 3.12 (≈ 5.59 µM) | 1.56 (≈ 2.79 µM) | 1.56 (≈ 2.79 µM) | 3.12 (≈ 5.59 µM) | > 200
Cc1oc(-c2ccccc2)nc1CCCc1nc2cc(C[C@H](Oc3ccc(OCc4ccccc4)cc3)C(=O)O)ccc2o1 | 6.25 (≈ 10.6 µM) | 1.56 (≈ 2.65 µM) | 1.56 (≈ 2.65 µM) | 1.56 (≈ 2.65 µM) | > 200
CO[C@@H](Cc1ccc2oc(CCCc3nc(-c4ccccc4)oc3C)nc2c1)C(=O)O | > 200 | 200 (≈ 476 µM) | 100 (≈ 238 µM) | 200 (≈ 476 µM) | > 200
Cc1oc(-c2ccccc2)nc1CCCc1nc2cc(C[C@H](OC(C)C)C(=O)O)ccc2o1 | 200 (≈ 446 µM) | 50 (≈ 111 µM) | 50 (≈ 111 µM) | 50 (≈ 111 µM) | > 200
Cc1oc(-c2ccccc2)nc1CCCc1nc2cc(C[C@@H](Oc3ccc(C(F)(F)F)cc3)C(=O)O)ccc2o1 | 25 (≈ 45.4 µM) | 12.5 (≈ 22.7 µM) | 6.25 (≈ 11.4 µM) | 12.5 (≈ 22.7 µM) | > 200
Cc1oc(-c2ccccc2)nc1CCCc1nc2cc(C[C@@H](Oc3ccc(C(C)(C)C)cc3)C(=O)O)ccc2o1 | 25 (≈ 46.4 µM) | 12.5 (≈ 23.2 µM) | 12.5 (≈ 23.2 µM) | 12.5 (≈ 23.2 µM) | > 200
Cc1oc(-c2ccccc2)nc1CCCc1nc2cc(C[C@@H](Oc3ccc(-c4ccccc4)cc3)C(=O)O)ccc2o1 | 12.5 (≈ 22.4 µM) | 12.5 (≈ 22.4 µM) | 6.25 (≈ 11.2 µM) | 6.25 (≈ 11.2 µM) | > 200
Cc1oc(-c2ccccc2)nc1CCCc1nc2cc(C[C@@H](Oc3ccc(OCc4ccccc4)cc3)C(=O)O)ccc2o1 | 25 (≈ 42.5 µM) | 25 (≈ 42.5 µM) | 25 (≈ 42.5 µM) | 12.5 (≈ 21.2 µM) | > 200
COC(=O)[C@H](Cc1ccc2oc(CCCc3nc(-c4ccccc4)oc3C)nc2c1)Oc1ccc(-c2ccccc2)cc1 | > 200 | > 200 | > 200 | > 200 | > 200
CO/N=C(\C(=O)N[C@@H]1C(=O)N2C(C(=O)O)=C(COC(C)=O)CS[C@H]12)c1csc(N)n1 [CEFOTAXIME] | 200 (≈ 439 µM) | 3.12 (≈ 6.85 µM) | 3.12 (≈ 6.85 µM) | 0.78 (≈ 1.71 µM) | 
CC(C)(O/N=C(\C(=O)N[C@@H]1C(=O)N2C(C(=O)[O-])=C(C[n+]3ccccc3)CS[C@H]12)c1csc(N)n1)C(=O)O [CEFTAZIDIME] | 200 (≈ 366 µM) | 0.78 (≈ 1.43 µM) | 12.5 (≈ 22.9 µM) | 6.25 (≈ 11.4 µM) | 
CC1=C(C(=O)O)N2C(=O)[C@@H](NC(=O)[C@H](N)C3=CCC=CC3)[C@H]2SC1 [CEPHRADINE] | 25 (≈ 71.5 µM) | 25 (≈ 71.5 µM) | 50 (≈ 143 µM) | 50 (≈ 143 µM) | 
CC(=O)N1CCN(c2ccc(OCC3COC(Cn4ccnc4)(c4ccc(Cl)cc4Cl)O3)cc2)CC1 (stereo not drawn) [KETOCONAZOLE] |  |  |  |  | < 0.39
Clc1ccc(COC(Cn2ccnc2)c2ccc(Cl)cc2Cl)c(Cl)c1.O=[N+]([O-])O (stereo not drawn) [MICONAZOLE NITRATE] |  |  |  |  | 1.56
CC1(C)S[C@@H]2[C@H](NC(=O)Cc3ccccc3)C(=O)N2[C@H]1C(=O)[O-].[Na+] [PENICILLIN G SODIUM] | 0.78 | 3.12 | 3.12 | < 0.39 | 

Reference: ChEMBL document CHEMBL1817558, “Design, synthesis and antimicrobial activity of chiral 2-(substituted-hydroxyl)-3-(benzo[d]oxazol-5-yl)propanoic acid derivatives” (2011)
